What all share (type): functional
Experiment [1] relates to Streptococcus pneumoniae. The experiment in a line: Antibacterial activity against Streptococcus pneumoniae by CLSI M100-S17 method.
In experiment [2] the test system is Streptococcus pneumoniae. The experiment in a line: Antibacterial activity against Streptococcus pneumoniae assessed as susceptible isolates by CLSI M100-S17 method. Put shortly: (§1)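 CLSI broth microdilution on clinical isolates, using frozen in-house-prepared panels of test and comparator agents. MICs were read after 20 to 24 h incubation at 35°C in ambient air. Susceptible/intermediate categories were assigned by CLSI M100-S17 guidelines.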

Experiment [3] has as its system Streptococcus pneumoniae. The experiment in a line: Antibacterial activity against Streptococcus pneumoniae assessed as intermediate isolates by CLSI M100-S17 method. Put shortly:
as §1

The test system of experiment [4] is Streptococcus pneumoniae. Briefly: Antibacterial activity against Streptococcus pneumoniae assessed as resistant isolates by CLSI M100-S17 method. Put shortly:
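Clinical isolates were tested by CLSI broth microdilution in frozen, in-house-prepared 96-well panels of the test agent and comparator agents. MICs were read and classed as susceptible, intermediate or resistant using CLSI M100-S17 breakpoints. The value is the share of isolates in each category.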

The source of these data is ChEMBL document CHEMBL1649552 (2009).

Broadly, the MIC50 is the lowest concentration that inhibits either 50% of growth or 50% of the strains tested, depending on the study. A high value points to lower susceptibility. One may read the MIC90 as the lowest concentration that inhibits either 90% of growth or 90% of the strains tested, depending on the study. Read a high MIC90 as lower susceptibility.

The structures appear in SMILES notation. Converted amounts (≈) assume the structure as drawn.

As to `CO/N=C(\C(=O)N[C@@H]1C(=O)N2C(C(=O)O)=C(CSc3nc(=O)c(O)nn3C)CS[C@H]12)c1csc(N)n1` [CEFTRIAXONE], the MIC50 against Streptococcus pneumoniae [1] was at most 0.06 mg/L. In the experiment with Streptococcus pneumoniae [1], the MIC90 is 0.12 mg/L (≈ 0.216 µM). Further, the Activity with Streptococcus pneumoniae [2] is 99.7%; with Streptococcus pneumoniae [3], 0.2%; in the experiment on Streptococcus pneumoniae [4], 0.1%.

As for `C[C@H]1COc2c(N3CCN(C)CC3)c(F)cc3c(=O)c(C(=O)O)cn1c23.C[C@H]1COc2c(N3CCN(C)CC3)c(F)cc3c(=O)c(C(=O)O)cn1c23.O` [LEVOFLOXACIN], the MIC50 in the experiment with Streptococcus pneumoniae [1] was found to be 0.5 mg/L. In the experiment with Streptococcus pneumoniae [1], the MIC90 turned out to be 1 mg/L. The values for the Activity in the experiment on Streptococcus pneumoniae [2], in the experiment with Streptococcus pneumoniae [3] and with Streptococcus pneumoniae [4] were 99.4%, 0% and 0.6%, respectively.
